pIC50: −log10 of the molar value.
These compounds were tested on Trypanosoma brucei rhodesiense (assay: Antitrypanosomal activity against Trypanosoma brucei rhodesiense STIB900). Conditions: not given.
Type: functional, organism-based
In short: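 Bloodstream forms (10⁴ per well) in MEM with 15% heat-inactivated horse serum, 25 mM HEPES, 2-mercaptoethanol, hypoxanthine. 3-fold serial dilutions from 90 to 0.123 µg/mL, in duplicate. Incubation 72 h at 37 °C, 5% CO₂. Resazurin then added for 2–4 h more. Fluorescence read at ex 536 / em 588 nm.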

Structure (SMILES)	pIC50
N=C(N)Nc1ccc(NC(=O)c2ccccc2)cc1	3.91
c1cc2c(cc1NC1=NCCN1)OCO2	4.03
CN(C)c1ccc(NC(=N)N)cc1	4.70
N=C(N)Nc1ccc(N2CCCCC2)cc1	4.31
c1cc(N2CCCCC2)ccc1NC1=NCCN1	4.30
c1ccc(Sc2ccc(NC3=NCCN3)cc2)cc1	5.72
O=C(Nc1ccccc1)c1ccc(NC2=NCCN2)cc1	4.37
Cc1ccc(NC(=N)N)cc1	3.79
N=C(N)Nc1ccc(Cc2ccccc2)cc1	4.80
Cc1ccc(NC(=N)N)cc1C	4.40
N=C(N)Nc1ccc(Oc2ccccc2)cc1	4.73
CSc1ccc(NC(=N)N)cc1	5.23
c1cc2c(cc1NC1=NCCN1)OCCO2	4.16
N=C(N)Nc1ccc2c(c1)CCC2	6.00
N=C(N)Nc1ccc(NC(=O)Nc2ccccc2)cc1	4.48

What follows are compounds tested on Plasmodium falciparum (assay: Antiplasmodial activity against Plasmodium falciparum K1 in [3H]hypoxanthine incorporation assay). Conditions: K1, 72 h.
Type: functional, organism-based
In short: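 K1 erythrocytic stages in RPMI 1640 without hypoxanthine with AlbuMax, human A⁺ red cells at 2.5% hematocrit, 0.3% parasitemia. Compounds taken from 10 mg/mL DMSO stock, tested as serial doubling dilutions at 37 °C in 4% CO₂/3% O₂/93% N₂. After 48 h, ³H-hypoxanthine (0.5 µCi) added for 24 h more; incorporation by scintillation counting. IC₅₀ from sigmoidal curves.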

Structure (SMILES)	pIC50
N=C(N)Nc1ccc(NC(=O)c2ccccc2)cc1	4.98
c1cc2c(cc1NC1=NCCN1)OCO2	< 4.70
CN(C)c1ccc(NC(=N)N)cc1	< 4.72
N=C(N)Nc1ccc(N2CCCCC2)cc1	5.10
c1cc(N2CCCCC2)ccc1NC1=NCCN1	4.92
c1ccc(Sc2ccc(NC3=NCCN3)cc2)cc1	5.92
O=C(Nc1ccccc1)c1ccc(NC2=NCCN2)cc1	< 4.82
Cc1ccc(NC(=N)N)cc1	< 4.57
N=C(N)Nc1ccc(Cc2ccccc2)cc1	5.42
Cc1ccc(NC(=N)N)cc1C	4.91
N=C(N)Nc1ccc(Oc2ccccc2)cc1	5.10
CSc1ccc(NC(=N)N)cc1	5.89
c1cc2c(cc1NC1=NCCN1)OCCO2	< 4.72
N=C(N)Nc1ccc2c(c1)CCC2	6.02
N=C(N)Nc1ccc(NC(=O)Nc2ccccc2)cc1	5.39

Each compound was assayed on L6 (assay: Cytotoxicity against rat L6 cells). Conditions: not given.
Type: cell-based

Structure (SMILES)	pIC50
N=C(N)Nc1ccc(NC(=O)c2ccccc2)cc1	< 3.51
c1cc2c(cc1NC1=NCCN1)OCO2	< 3.43
CN(C)c1ccc(NC(=N)N)cc1	< 3.45
N=C(N)Nc1ccc(N2CCCCC2)cc1	3.63
c1cc(N2CCCCC2)ccc1NC1=NCCN1	< 3.55
c1ccc(Sc2ccc(NC3=NCCN3)cc2)cc1	4.55
O=C(Nc1ccccc1)c1ccc(NC2=NCCN2)cc1	< 3.55
Cc1ccc(NC(=N)N)cc1	< 3.32
N=C(N)Nc1ccc(Cc2ccccc2)cc1	4.36
Cc1ccc(NC(=N)N)cc1C	3.72
N=C(N)Nc1ccc(Oc2ccccc2)cc1	4.22
CSc1ccc(NC(=N)N)cc1	3.62
c1cc2c(cc1NC1=NCCN1)OCCO2	< 3.45
N=C(N)Nc1ccc2c(c1)CCC2	4.13
N=C(N)Nc1ccc(NC(=O)Nc2ccccc2)cc1	< 3.63

Source: ChEMBL document CHEMBL1141653, “New bis(2-aminoimidazoline) and bisguanidine DNA minor groove binders with potent in vivo antitrypanosomal and antiplasmodial activity” (J Med Chem, 2008)
